The target in series [1] is Protein arginine N-methyltransferase 3 (Homo sapiens) (UniProt O60678). Description: Inhibition of PRMT3-mediated methylation of NPL3 at 100 uM after 90 mins by scintillation counting in presence of S-adenosyl-l-[methyl-3H]methionine. The essentials:
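Compound at 100 μM with 0.1–0.2 μM recombinant enzyme and 0.5–1.5 μM substrate in PBS pH 7.4 containing [³H]AdoMet. Incubated 30 °C for 90 min, then SDS-PAGE, PVDF transfer and overnight film fluorography. Ponceau-stained substrate bands cut out and dpm counted by liquid scintillation.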

For series [2], the target named is T1, Histone-arginine methyltransferase CARM1 (Homo sapiens) (UniProt Q86X55).
T1 sequence (whole entry): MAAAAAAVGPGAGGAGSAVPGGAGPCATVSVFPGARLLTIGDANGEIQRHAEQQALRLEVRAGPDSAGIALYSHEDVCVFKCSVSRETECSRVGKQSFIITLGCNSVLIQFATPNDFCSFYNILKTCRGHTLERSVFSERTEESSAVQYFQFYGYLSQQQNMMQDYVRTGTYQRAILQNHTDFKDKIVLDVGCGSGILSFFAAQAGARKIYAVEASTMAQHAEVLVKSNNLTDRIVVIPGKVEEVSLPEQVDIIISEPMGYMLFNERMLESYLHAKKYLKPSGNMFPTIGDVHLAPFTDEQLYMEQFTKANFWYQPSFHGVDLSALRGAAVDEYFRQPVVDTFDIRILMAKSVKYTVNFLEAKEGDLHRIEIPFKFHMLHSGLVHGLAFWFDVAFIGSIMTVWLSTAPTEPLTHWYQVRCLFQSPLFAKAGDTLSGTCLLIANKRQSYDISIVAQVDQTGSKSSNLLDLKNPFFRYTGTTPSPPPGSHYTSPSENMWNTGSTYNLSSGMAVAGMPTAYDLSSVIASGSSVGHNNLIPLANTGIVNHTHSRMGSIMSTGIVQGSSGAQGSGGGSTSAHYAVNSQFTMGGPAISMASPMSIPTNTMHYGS
Nature of the series: Inhibition of CARM1-mediated prostate specific antigen promoter activity in human LNCAP cells after 48 hrs by luciferase reporter gene assay. The class given is cell-based. In a few lines:
(§1)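 LNCaP grown in phenol-red-free RPMI1640 with 10% charcoal-stripped FCS, lipofected with 300 ng PSA(ARE)-LUC and 2 ng CMV-Renilla internal control. After 12 h, 20 nM DHT added to induce PSA-firefly, together with increasing compound concentrations. Cells harvested 42–44 h later; 5/6 used for dual luciferase read-out (firefly relative to Renilla). Mean ± SD from triplicate assays.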
A general note: A reporter such as luciferase makes a cellular process visible.

Series [3] addresses T1, Histone-arginine methyltransferase CARM1 (Homo sapiens). Nature of the series: Inhibition of CARM1 expressed in tetracycline-induced human HEK293 cells coexpressing flag-tagged PABP1 assessed as inhibition of PABP1 methylation at 1 to 5 uM by SDS-PAGE analysis. It is filed as cell-based. In a few lines:
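HEK293 line carrying tetracycline-controlled TetR with inducible Flag-tagged PABP1. Tetracycline added in the presence of compound to induce Flag-PABP1, which is resolved from endogenous PABP1 by its slower SDS-PAGE migration. Methylation detected with a methyl-specific PABP1 antibody.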

The test system of series [4] is LNCaP. Nature of the series: Cytotoxicity against human LNCAP cells assessed as ATP level at 8 to 10 uM after 44 hrs by CellTiter-Glo luminescent assay. It is filed as cell-based. In a few lines:
(§2)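 LNCaP in phenol-red-free RPMI1640 with 10% charcoal-stripped FCS, seeded ~20 h before transfection with PSA(ARE)-LUC plus CMV-Renilla. 12 h after transfection, treated with 20 nM DHT and compound. Harvested after 42–44 h; 1/6 of the cells assayed for ATP by CellTiter-Glo luminescence.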
(In ATP-based viability assays light output follows the ATP content of the culture.)

Series [5] has as its target T1, Histone-arginine methyltransferase CARM1 (Homo sapiens). Nature of the series: Inhibition of CARM1-mediated prostate specific antigen promoter activity in human LNCAP cells at 30 uM after 48 hrs by luciferase reporter gene assay. It is filed as cell-based. In a few lines: as §1
The subject of series [6] is LNCaP. Description: Cytotoxicity against human LNCAP cells assessed as ATP level at 30 uM after 44 hrs by CellTiter-Glo luminescent assay. It is filed as cell-based. The essentials:
as §2

The source made the active and inactive calls. The calls are words filed in the database; no cut-off is given here.

Protein arginine N-methyltransferase 3 (Homo sapiens), sequence (O60678 2-531 limits assumed): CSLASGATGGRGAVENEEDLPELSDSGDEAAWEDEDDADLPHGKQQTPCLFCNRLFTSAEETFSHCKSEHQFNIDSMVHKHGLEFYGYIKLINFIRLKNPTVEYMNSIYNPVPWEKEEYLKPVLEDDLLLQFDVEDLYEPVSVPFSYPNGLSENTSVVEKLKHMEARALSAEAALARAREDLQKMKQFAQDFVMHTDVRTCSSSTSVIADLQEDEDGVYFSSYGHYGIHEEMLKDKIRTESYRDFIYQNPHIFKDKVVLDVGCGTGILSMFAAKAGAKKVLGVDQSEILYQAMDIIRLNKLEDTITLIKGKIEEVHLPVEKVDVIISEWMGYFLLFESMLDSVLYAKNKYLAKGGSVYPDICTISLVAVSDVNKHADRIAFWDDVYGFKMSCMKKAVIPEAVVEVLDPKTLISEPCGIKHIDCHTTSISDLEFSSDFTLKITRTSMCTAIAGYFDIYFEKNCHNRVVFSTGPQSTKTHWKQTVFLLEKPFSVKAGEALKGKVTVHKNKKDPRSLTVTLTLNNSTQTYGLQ

Regarding `O=C1/C(=C/c2ccc(O)c(Br)c2)CN(Cc2ccccc2)C/C1=C\c1ccc(O)c(Br)c1`, the inhibition entry in series [1] and in series [3] was “Active” in each case. Also, the inhibition result in series [2] is “Dose-dependent effect”. In series [4], the Activity entry is “Non-toxic”.
On to `O=C1/C(=C/c2ccc(O)c(Br)c2)CN(Cc2cccc(Cl)c2)C/C1=C\c1ccc(O)c(Br)c1`, for which, in series [1], the inhibition result was “Active”. In addition, the inhibition entry in series [2] was “Dose-dependent effect”.
On to `O=C1/C(=C/c2ccc(O)c(Br)c2)CN(CC(=O)c2ccccc2)C/C1=C\c1ccc(O)c(Br)c1`, for which the inhibition result in series [5] was “Active”. Further, in series [6], the Activity result is given as “Non-toxic”.

(Values after ChEMBL document CHEMBL1799916, “Novel 3,5-bis(bromohydroxybenzylidene)piperidin-4-ones as coactivator-associated arginine methyltransferase 1 inhibitors: enzyme selectivity and cellular activity” (J Med Chem, 2011).)
